From ChEMBL document CHEMBL1137397, “Identification of selective, nonpeptidic nitrile inhibitors of cathepsin s using the substrate activity screening method” (J Med Chem, 2006)

Experiments:
Procathepsin L = Procathepsin L (Homo sapiens, UniProt P07711); assay: Inhibition of cathepsin L
In short: (§1)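 Cathepsins B (2 nM), K (10 nM) or L (0.03 nM) in pH 6.1 phosphate/NaCl/DTT/EDTA/Tween-20 buffer. Preincubated 5 min at 37 °C with five inhibitor levels (10-90% inhibition), in duplicate. Cbz-Phe-Arg-AMC added at 5 and 2.5 µM (B, K) or 0.6 and 0.3 µM (L). AMC read at ex 355/em 450 nm for 5 min. Ki by Dixon plot.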

Cathepsin K = biological target: T1, Cathepsin K (Homo sapiens, UniProt P43235); assay: Inhibition of cathepsin K; in short: as §1
T1 sequence (P43235 whole entry): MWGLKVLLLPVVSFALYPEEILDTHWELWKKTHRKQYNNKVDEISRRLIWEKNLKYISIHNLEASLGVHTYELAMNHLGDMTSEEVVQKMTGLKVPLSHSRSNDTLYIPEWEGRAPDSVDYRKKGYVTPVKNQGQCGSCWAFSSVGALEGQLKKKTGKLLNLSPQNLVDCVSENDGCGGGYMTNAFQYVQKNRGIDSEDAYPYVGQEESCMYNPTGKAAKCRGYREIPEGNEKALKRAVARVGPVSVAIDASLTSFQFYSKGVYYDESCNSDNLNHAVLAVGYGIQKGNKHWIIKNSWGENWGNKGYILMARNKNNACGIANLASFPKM

Cathepsin B = Cathepsin B (Homo sapiens, UniProt P07858); assay: Inhibition of cathepsin B; in short: as §1
Cathepsin S = Cathepsin S (Homo sapiens, UniProt P25774); assay: Inhibition of cathepsin S
Chain of Cathepsin S (P25774 whole entry): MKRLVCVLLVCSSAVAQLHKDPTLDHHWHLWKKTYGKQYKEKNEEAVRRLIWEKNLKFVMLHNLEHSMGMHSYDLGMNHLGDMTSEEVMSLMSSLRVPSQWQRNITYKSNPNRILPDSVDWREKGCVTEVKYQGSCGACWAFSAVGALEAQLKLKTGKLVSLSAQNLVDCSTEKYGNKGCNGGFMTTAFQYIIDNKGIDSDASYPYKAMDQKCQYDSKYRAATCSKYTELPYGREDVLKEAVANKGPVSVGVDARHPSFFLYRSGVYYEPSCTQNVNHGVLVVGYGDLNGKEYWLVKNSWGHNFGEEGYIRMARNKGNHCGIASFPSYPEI
In short: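 Cathepsin S at 0.6 nM in pH 6.1 100 mM sodium phosphate with 100 mM NaCl, 1 mM DTT, 1 mM EDTA and 0.001% Tween-20. Enzyme preincubated 5 min at 37 °C with five inhibitor concentrations (10-90% inhibition), in duplicate. Cbz-Leu-Arg-AMC added at 5 and 2.5 µM, then AMC read (ex 355/em 450 nm) over 5 min. Ki by Dixon method.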

Chain of Procathepsin L (P07711 whole entry): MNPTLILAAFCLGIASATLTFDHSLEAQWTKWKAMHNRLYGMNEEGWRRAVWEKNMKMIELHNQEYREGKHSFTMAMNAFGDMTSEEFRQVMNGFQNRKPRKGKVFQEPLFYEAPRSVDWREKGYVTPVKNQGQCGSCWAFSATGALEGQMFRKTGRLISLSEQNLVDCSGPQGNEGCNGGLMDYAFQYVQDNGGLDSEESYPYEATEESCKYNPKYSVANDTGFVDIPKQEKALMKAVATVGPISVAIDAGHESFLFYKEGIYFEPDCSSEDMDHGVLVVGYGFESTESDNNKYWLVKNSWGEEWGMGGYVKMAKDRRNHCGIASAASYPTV

Compound | IC50 (Procathepsin L) | Ki (Procathepsin L) | Ki (Cathepsin K) | IC50 (Cathepsin B) | Ki (Cathepsin B) | Ki (Cathepsin S) | IC50 (Cathepsin K)
CCCC[C@@H](C#N)n1cc([C@@](C)(NC(=O)c2ccsc2)C2CCC(C)CC2)nn1 (stereo not given in full) | > 15 µM | > 15 µM | > 15 µM | – | – | 0.015 µM | > 15 µM
CCCC[C@@H](C#N)n1cc([C@@](C)(NC(=O)c2ccsc2)C(C)C)nn1 | > 10 µM | > 10 µM | 0.43 µM | > 10 µM | > 10 µM | 0.42 µM | –
CCCC[C@@H](C#N)n1cc([C@@](C)(NC(=O)c2ccccc2)C(C)C)nn1 | > 10 µM | > 10 µM | 0.88 µM | > 10 µM | > 10 µM | 1.2 µM | –

Further lines, results first:

IC50 (Procathepsin L) | Ki (Procathepsin L) | Ki (Cathepsin K) | IC50 (Cathepsin B) | Ki (Cathepsin B) | Ki (Cathepsin S) | IC50 (Cathepsin K) | Compound
> 10 µM | > 10 µM | 1.7 µM | > 10 µM | > 10 µM | 0.018 µM | – | CCCC[C@@H](C#N)n1cc([C@@](C)(NC(=O)c2ccsc2)C2CCCCC2)nn1
> 10 µM | > 10 µM | > 10 µM | > 10 µM | > 10 µM | 0.2 µM | > 10 µM | CCCC[C@@H](C#N)n1cc([C@@](C)(NC(=O)c2ccccc2)C2CCCCC2)nn1
